# High-throughput results as filed in PubChem BioAssay.
# Hits are enriched below; roughly 3.3% of the tested compounds scored in any of these assays.
# Arrestin-AP2 inh: human beta-arrestin and AP2 interaction inhibition | 0.31% of 340,000 active | inhibition, % at 10 µM | FITC-arrestin peptide / GST-AP2 beads, flow cytometry; AP2 beta2 appendage carries R879A mutation;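 active = inhibition above a set limit, near 3 SD of compounds lacking own fluorescence, cut at about 54% in these data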;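 note: plate controls were DMSO wells for no effect and 5 µM unlabelled arrestin peptide for full effect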
#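 System: GST-tagged AP2 beta2-adaptin appendage (R879A) on 4 µm glutathione beads / Reagent: FITC-arrestin peptide, 50 nM / Detection: HyperCyt-sampled flow cytometry, FL1 channel, ex 488/em 535 nm / Timing: 12 min plus 1 h, RT / Buffer or medium: PBS plus Tween 20 (0.05%) and BSA (0.1%)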
# Exocytosis inh: lytic granule exocytosis inhibition; TALL-104 LAMP-1 surface exposure, flow cytometry; cells stimulated with thapsigargin and PMA; inhibition, % at 10 µM; 0.66% of 360,000 active; AID 651702;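 active = inhibition above about 55%, limit read from the data; inconclusive = no clear call, values can overlap the other calls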
# Myeloid diff MLP: promotes myeloid progenitor differentiation. AID 624256. 1% of 360,000 active. calls only at 10 µM. ER-HoxA9 myeloid progenitors, lysozyme-GFP differentiation, flow cytometry;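 active = normalized GFP-positive differentiation at or above the plate's own cutoff, the solvent-only control mean plus 3 SD; inconclusive = no clear call, values can overlap the other calls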;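 note: cells exposed to compound for four days before flow analysis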
# ATG4B inhibitor: inhibitors of human ATG4B cysteine protease | 0.51% of 340,000 active | ATG4B cleavage of LC3-PLA2, NBD-HPC fluorescence, 1 h | inhibition, % at 8.33 µM | Q9Y4P1; in the data active = inhibition above about 40%
# NRP1-CendR mod: NRP-1/CendR interaction modulation. O14786. FAM-RPARPAR peptide binding to NRP-1, fluorescence polarization. inhibition, % at 25 µM. 0.85% of 360,000 active. AID 602438;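 active = inhibition or corrected inhibition above about 18%, plus a signal ratio from 0.5 to 1.5, limit read from the data, passing the limit was not always enough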
# ABCB6 inh MLPCN: inhibitors of human ABC transporter ABCB6; K562-ABCB6 porphyrin accumulation, flow cytometry, 1 h; active compounds read low; 0.19% of 360,000 active; fluorescence ratio to DMSO, % at 10 µM; AID 602162;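 active = fluorescence ratio to DMSO below 75%, the collection mean minus 3 SD; inconclusive = too few cells collected in the well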;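 note: signal is porphyrin accumulated inside mitochondria; 100% equals median channel fluorescence of DMSO control wells; lower ratio means ABCB6 inhibition with less porphyrin fluorescence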
# Target sequence (Q9NP58 whole entry, looked up): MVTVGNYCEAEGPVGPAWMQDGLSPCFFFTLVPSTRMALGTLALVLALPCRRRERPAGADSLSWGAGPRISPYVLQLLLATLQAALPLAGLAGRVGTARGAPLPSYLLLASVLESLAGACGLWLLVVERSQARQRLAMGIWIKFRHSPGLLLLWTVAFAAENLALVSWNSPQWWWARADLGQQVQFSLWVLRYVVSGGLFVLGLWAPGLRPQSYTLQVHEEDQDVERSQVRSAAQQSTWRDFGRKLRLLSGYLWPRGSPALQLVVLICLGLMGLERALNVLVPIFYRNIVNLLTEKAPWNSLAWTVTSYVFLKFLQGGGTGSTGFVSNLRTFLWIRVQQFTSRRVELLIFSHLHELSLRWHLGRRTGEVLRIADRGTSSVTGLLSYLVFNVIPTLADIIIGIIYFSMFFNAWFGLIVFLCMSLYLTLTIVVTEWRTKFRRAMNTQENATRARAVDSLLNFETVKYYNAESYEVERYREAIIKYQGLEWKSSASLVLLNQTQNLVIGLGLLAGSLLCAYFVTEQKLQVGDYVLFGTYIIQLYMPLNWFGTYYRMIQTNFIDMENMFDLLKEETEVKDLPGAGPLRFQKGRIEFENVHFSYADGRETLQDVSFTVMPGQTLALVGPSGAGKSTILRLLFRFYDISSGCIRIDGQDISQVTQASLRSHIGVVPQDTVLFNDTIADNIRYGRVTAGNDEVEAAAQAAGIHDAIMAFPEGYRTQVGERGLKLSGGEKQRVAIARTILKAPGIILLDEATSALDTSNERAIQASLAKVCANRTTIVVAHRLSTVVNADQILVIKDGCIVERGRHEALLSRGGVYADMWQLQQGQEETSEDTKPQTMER
# * marks the source's active call; other numbers are inactive results; i = inactive; ? = inconclusive; / = no result shown; + = active, no number.
SMILES,Arrestin-AP2 inh,Exocytosis inh,Myeloid diff MLP,ATG4B inhibitor,NRP1-CendR mod,ABCB6 inh MLPCN
NS(=O)(=O)c1ccc(CNC(=S)NCc2ccc(Cl)cc2)cc1,-48.4,-3.5,i,27.7,-4.5,97.0
C/C(=N\Nc1cc(C)nc(NCc2ccccc2)n1)c1cccc([N+](=O)[O-])c1,-2.6,94.1*,i,-8.3,-5.0,101.0
CC(NC(=S)NCCCN1CCOCC1)C12CC3CC(CC(C3)C1)C2 (stereo unspecified),4.8,-4.3,i,-5.8,26.7*,104.0
CCOC(=O)[C@]12CCCC=C1N(Cc1ccccc1)C(=O)[C@H](CC(=O)N1CCCCCC1)C2,/,-1.6,i,/,3.5,/
Cc1cc(C)n(Cc2ccc(C(=O)NN)o2)n1,-10.4,-7.9,+,-3.4,0.7,94.0
Cc1cc(NC(=O)CSCC(=O)N2CCN(c3cccc(C(F)(F)F)c3)CC2)no1,-2.1,1.5,i,-13.8,12.2,96.0
CN1CCN(S(=O)(=O)c2cccs2)CC1,7.3,3.6,i,-1.8,9.9,100.0
COc1ccc(CN=C2NC(=O)CC(C(=O)Nc3ccccc3C)S2)cc1 (stereo unspecified),4.3,-3.2,i,-4.4,-5.0,102.0
Cc1ccc(S(=O)(=O)N(C)Cc2ccc(C(=O)N/N=C/c3ccc(OC(F)F)cc3OC(F)F)cc2)cc1,-18.4,-0.4,i,-15.0,31.0*,100.0
O=C(NCc1ccco1)C1CC(c2ccc(C(F)(F)F)cc2)=NO1 (stereo unspecified),5.8,16.6,i,-12.6,31.4*,96.0
NNC(=O)c1ccc(Cn2cc(Br)c(N)n2)cc1,-9.6,-10.1,+,-9.3,-2.9,102.0
CSc1ccc(S(=O)(=O)N2CC(=O)Nc3ccccc32)cc1,18.5,-6.9,i,-3.8,-13.5,99.0
CC[C@H](C)[C@@H](C(=O)NCCCCCCCCCCC(=O)N1CCNCC1)n1cc(CCCCCN)nn1,1.5,0.2,i,-6.0,6.2,103.0
COc1cccc(Nc2ncccc2C(=O)NCc2ccccc2)c1,-5.6,-5.9,+,-2.7,-66.5,182.0
CC(C)=CCCC(C)CN1CCC(n2nccc2NC(=O)c2ccc3c(c2)OCO3)CC1 (stereo unspecified),-2.9,-5.2,i,-1.3,16.7,93.0
Cc1ccc(S(=O)(=O)/N=C(\Sc2ccccc2)c2ccccc2)cc1,-3.0,65.4*,i,3.6,-12.0,103.0
CCOC(=O)c1c(NC(=O)c2ccccc2)sc2c(O)c(CN(CC)CC)ccc12,6.0,4.0,i,31.1,1.1,69.0*
CC(=O)c1c(C)n(C)c2ccc(OC(=O)c3ccco3)cc12,26.0,0.8,+,-16.1,7.7,98.0
Cc1sc2ncnc(OCC(=O)N3CCN(C(=O)c4ccco4)CC3)c2c1C,22.3,19.6,i,0.7,-1.8,91.0
CSc1ccc(S(=O)(=O)Nc2ccc3c(c2)OCCO3)cc1,21.5,1.8,+,1.7,-11.2,95.0
OCCNCC12CC3CC(CC(C3)C1)C2,-5.5,3.5,i,-10.4,7.1,93.0
CC1CCCN(C(=O)c2ccc(S(=O)(=O)Nc3ccccc3Cl)cc2)C1 (stereo unspecified),3.4,-2.1,i,-1.2,1.3,94.0
COC(=O)C(Cc1c[nH]c2ccccc12)NC(C)=O (stereo unspecified),24.9,-4.3,i,9.1,4.1,97.0
CC(C)(C)OC(=O)C[C@H]1C/C=C\C[C@@H](CC(=O)N[C@H](CO)Cc2ccccc2)C(=O)NC[C@H](c2ccccc2)OC1=O,-10.2,18.5,i,-6.6,3.1,95.0
CC1(C(=O)NCc2cccc3ccccc23)CCN1Cc1cccc2c1OCO2 (stereo unspecified),/,18.3,i,/,25.5*,96.0
SMILES,Arrestin-AP2 inh,Exocytosis inh,Myeloid diff MLP,ATG4B inhibitor,NRP1-CendR mod,ABCB6 inh MLPCN
CCOc1ccc(S(=O)(=O)Nc2cccc(C(=O)N3CCN(c4ccccc4O)CC3)c2)cc1,4.5,0.2,i,-9.4,4.8,95.0
COC1(OC)N=C(N)C2(C#N)C(c3cccc(Oc4ccccc4)c3)C12C#N (stereo unspecified),3.6,2.9,i,-4.6,25.8*,103.0
COc1ccc(Oc2nc(-c3ccncc3)nc3ccccc23)cc1,41.4,4.8,i,-9.8,-4.8,89.0
O=C1CN(S(=O)(=O)c2cc(Cl)ccc2Cl)c2ccccc2N1,7.0,5.3,i,-5.2,21.6*,101.0
O=P(c1ccccc1)(c1ccccc1)c1ccccc1C(Br)Br,/,0.0,i,/,27.9*,97.0
O=C(O)CCSc1nnc(COc2cccc3cccnc23)n1-c1ccccc1,-11.5,-0.5,i,-6.5,25.6*,109.0
O=Cc1cc(Br)c(OC(=O)N2CCOCC2)c(Br)c1,-4.9,5.9,i,3.1,7.8,100.0
COc1cc(/C=C2/CC/C(=C/c3ccc(O)c(OC)c3)C2=O)ccc1O,14.2,85.9*,+,29.2,-220.9,172.0
CC(=O)Nc1ccc(S(=O)(=O)N2CCCN(c3nc(C)cc(C)c3C#N)CC2)cc1,-11.3,-8.7,i,1.6,2.5,101.0
COC1=C(N)C(=O)c2nc(C)ccc2C1=O,7.3,-8.5,/,28.3,30.9*,89.0
CN(Cc1cnn(C)c1)Cc1nc(C(c2ccccc2)c2ccccc2)no1,2.3,-0.9,i,13.4,5.9,103.0
COc1cccc(Nc2nc(-c3sc(NC(=O)CC(C)C)nc3C)cs2)c1,2.5,-5.2,i,6.5,-17.0,97.0
CC(=O)Nc1cc(-c2ccc(N3CCN(C)CC3)cc2)cn2c(-c3ccc(F)c(Cl)c3)cnc12,/,9.3,?,/,-9.5,109.0
COc1cc(C(=O)c2c(C)c(CCC#N)n3ccccc23)cc(OC)c1OC,-8.1,-5.7,i,1.0,21.3*,103.0
COc1ccc(N(C(=O)CCl)C(C(=O)NCCc2ccccc2)c2cccs2)cc1Cl (stereo unspecified),14.3,9.0,?,-3.1,-18.0,25.0*
COc1ccc(C#Cc2ccc3c(c2)O[C@H](CN(C)S(=O)(=O)c2ccccc2F)[C@H](C)CN([C@H](C)CO)S3(=O)=O)cc1,/,4.2,i,/,-18.4,96.0
NC(=O)C1(N2CCCCC2)CCN(C(=O)c2cccs2)CC1,12.8,4.4,+,3.6,-8.2,91.0
OCCN1CCN(c2nc(NCc3ccco3)c3ccccc3n2)CC1,9.1,2.0,i,-5.1,2.1,101.0
COc1ccc(/C=C/C(=O)O)cc1Cl,-5.5,0.4,i,1.8,0.3,103.0
CC(=O)N1CCc2cc(S(=O)(=O)N3CCCCC3C)ccc21 (stereo unspecified),33.9,-2.3,i,7.8,34.6*,95.0
COc1cc(C2Nc3cccc4cccc(c34)N2)cc(OC)c1OC(C)=O,40.4,7.2,i,-6.4,25.3*,103.0
O=C1c2ccccc2C(=O)c2c(/C=C/N3CCCCC3)ccnc21,-0.7,2.4,+,-4.9,79.8*,105.0
CCOC(=O)N1CCN(C(=O)C[C@@H]2C[C@@]3(C(=O)OCC)CCCC=C3N(Cc3ccccc3)C2=O)CC1,/,-2.1,i,/,35.7*,/
